Experimental findings from ChEMBL document CHEMBL2417407, “Regioselective synthesis of phenanthrenes and evaluation of their anti-oxidant based anti-inflammatory potential” (Eur J Med Chem, 2013) are described below.

The nature of data set [1]: Antioxidant activity assessed as galvinoxyl free radical scavenging activity after 20 mins. In kind it is functional.
Data set [2] can be described thus: Antioxidant activity assessed as ABTS free radical scavenging activity after 1 min. In kind it is functional. In outline: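 ABTS radical cation was generated from 7 mM ABTS stock and 2.45 mM potassium persulfate (final) left 16 h in the dark at room temperature. Working solution (1.0 mL) was added to the compound in methanol, giving final 1–100 µg/mL. Absorbance at 734 nm was read after exactly 1 min. Percent scavenging was calculated from absorbances as in the DPPH assay.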

In data set [3] the test system is Radical scavenging activity. Briefly: Antioxidant activity assessed as DPPH free radical scavenging activity after 30 mins. The format is functional. In outline: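 Compound solution was mixed with 316 µM DPPH solution, giving final compound concentrations of 1, 5, 12.5, 25, 50 and 100 µg/mL. The mixture was shaken 1 min and incubated at 37 °C for 30 min. Absorbance was read at 517 nm and percent scavenging was calculated as [1 − (A1 − A2)/A0] × 100.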
For orientation: Loss of DPPH colour is used to gauge radical scavenging.

In data set [4] the test system is THP-1. Briefly: Antiinflammatory activity in human THP1 cells assessed as inhibition of LPS-stimulated TNF-alpha release at 50 uM incubated for 1 hr prior to LPS challenge measured after 24 hrs by sandwich ELISA relative to untreated control. In kind it is functional. In outline: (§1)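 THP-1 cells were grown in RPMI 1640 with 10% heat-inactivated FBS, 1% non-essential amino acids, 1% glutamine, penicillin and streptomycin at 37 °C under 5% CO2. They were seeded at 2 × 10⁵ cells/well and pretreated with compound for 1 h in serum-free medium. LPS (E. coli O55:B5, 250 ng/mL) was then added for 24 h at 37 °C. Supernatant TNF-α was measured by sandwich ELISA, with LPS-stimulated cells taken as 0% inhibition. Triplicates, two independent experiments.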
Background: An ELISA detects its analyte on a solid surface through an enzyme-linked reagent.

Data set [5] relates to THP-1. Briefly: Cytotoxicity against human THP1 cells assessed as cell viability at 1 uM after 24 hrs by CCK-8 assay relative to untreated control. As to conditions: thp-1, 24 h. The format is cell-based. In a few lines: (§2)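 THP-1 cells were seeded at 2 × 10⁵ cells/well and exposed to compound in serum-free medium for 24 h at 37 °C under 5% CO2. CCK-8 reagent was then added for 2 h and absorbance was read at 450 nm. Relative viability was calculated as absorbance of treated cells divided by absorbance of untreated cells. Triplicates, two independent experiments.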
For orientation: Tetrazolium assays rely on reduction of a dye to a coloured formazan, in cell work by metabolically active cells.

The test system of data set [6] is THP-1. Briefly: Cytotoxicity against human THP1 cells assessed as cell viability at 50 uM after 24 hrs by CCK-8 assay relative to untreated control. The format is cell-based. As to conditions: thp-1, 24 h. In outline:
as §2

In data set [7] the test system is THP-1. Briefly: Antiinflammatory activity in human THP1 cells assessed as inhibition of LPS-stimulated TNF-alpha release at 1 uM incubated for 1 hr prior to LPS challenge measured after 24 hrs by sandwich ELISA relative to untreated control. In kind it is functional. In a few lines: as §1
The test system of data set [8] is THP-1. Briefly: Cytotoxicity against human THP1 cells assessed as cell viability at 100 uM after 24 hrs by CCK-8 assay relative to untreated control. In kind it is cell-based. As to conditions: thp-1, 24 h. In outline: as §2
Data set [9] relates to THP-1. Description: Antiinflammatory activity in human THP1 cells assessed as inhibition of LPS-stimulated TNF-alpha release at 100 uM incubated for 1 hr prior to LPS challenge measured after 24 hrs by sandwich ELISA relative to untreated control. The format is functional. In outline:
as §1

For data set [10], the system named is THP-1. Description: Antiinflammatory activity in human THP1 cells assessed as inhibition of LPS-stimulated TNF-alpha release at 10 uM incubated for 1 hr prior to LPS challenge measured after 24 hrs by sandwich ELISA relative to untreated control. In kind it is functional. In a few lines:
as §1

The subject of data set [11] is THP-1. Briefly: Cytotoxicity against human THP1 cells assessed as cell viability at 10 uM after 24 hrs by CCK-8 assay relative to untreated control. The format is cell-based. As to conditions: thp-1, 24 h. In a few lines:
as §2

The test system of data set [12] is THP-1. Briefly: Antiinflammatory activity in human THP1 cells assessed as inhibition of LPS-stimulated TNF-alpha release incubated for 1 hr prior to LPS challenge measured after 24 hrs by sandwich ELISA. In kind it is functional, cell-based. In outline:
as §1

Structures are written as SMILES. Converted amounts (≈) assume the structure as drawn.

In the case of `Oc1cc(O)c2c(c1)OC(c1ccc(O)c(O)c1)C(O)C2` (stereo unspecified) [CATECHIN], the IC50 in [1] stood at 18.03 µg/mL (≈ 62.1 µM); in [2], 11.46 µg/mL (≈ 39.5 µM); in [3], 15.6 µg/mL (≈ 53.7 µM).
As to `c1ccc2c(c1)CCc1ccccc1-2`, the inhibition at 50 µM with THP-1 [4] came to 5%. For the same compound, the “fold change (FC)” value in the data set on THP-1 [5] was determined as 1.6; in the data set with THP-1 [6], 1.3; in the data set with THP-1 [8], 1.2; in the data set with THP-1 [11], 1.5. For the same compound, the IC50 in [1], in [2] and in data set [3] was over 100 µg/mL in each case. Moreover, the inhibition at 1 µM in the data set on THP-1 [7] was found to be 0%. Further, the inhibition at 100 µM in the data set with THP-1 [9] turned out to be 14.5%. Further, in the data set on THP-1 [10], the inhibition at 10 µM was determined as 0%.
Consider `Cc1cc(C(C)(C)C)c(O)c(C(C)(C)C)c1` [BUTYLATED HYDROXYTOLUENE], for which the results for the IC50 in data set [1], in data set [2] and in data set [3] were 43.7 µg/mL (≈ 198 µM), 36.11 µg/mL (≈ 164 µM) and 31.51 µg/mL (≈ 143 µM), respectively.
`c1ccc2c(c1)ccc1ccccc12` [PHENANTHRENE]: the inhibition at 50 µM in the data set on THP-1 [4] was 6%. For the same compound, the “fold change (FC)” value is 1.4 with THP-1 [5], 1.2 in the data set with THP-1 [6], 1.1 in the data set on THP-1 [8] and 1.3 in the data set with THP-1 [11]. Also, the IC50 in [1], in data set [2] and in [3] was over 100 µg/mL in each case. For the same compound, the inhibition at 1 µM in the data set with THP-1 [7] was 0%. Also, the inhibition at 100 µM in the data set on THP-1 [9] worked out at 8.5%. For the same compound, the inhibition at 10 µM in the data set on THP-1 [10] came out at 0%.
Turning to `COc1cc(O)c2c(c1)CCc1c-2ccc(OC)c1O`, in the data set with THP-1 [4], the inhibition at 50 µM is 79%. For the same compound, the “fold change (FC)” value came out at 1.5 in the data set with THP-1 [5], 1.2 in the data set on THP-1 [6], 1.1 with THP-1 [8] and 1.4 in the data set on THP-1 [11]. For the same compound, the figures for the IC50 in data set [1], in [2] and in [3] were 17.97 µg/mL (≈ 66 µM), 16.98 µg/mL (≈ 62.4 µM) and 27.8 µg/mL (≈ 102 µM), respectively. Moreover, the inhibition at 1 µM in the data set with THP-1 [7] is 9%. For the same compound, the inhibition at 100 µM with THP-1 [9] was 94%. For the same compound, in the data set with THP-1 [10], the inhibition at 10 µM came out at 30%. In addition, the inhibition result with THP-1 [12] was “Dose-dependent effect”.
Consider `O=C1O[C@H]([C@@H](O)CO)C(O)=C1O` [ASCORBIC ACID], for which the IC50 in data set [1] is 5.23 µg/mL (≈ 29.7 µM); in data set [2] it was 29.17 µg/mL (≈ 166 µM); in [3], 15.12 µg/mL (≈ 85.8 µM).
On to `COc1cc(/C=C/C(=O)CC(=O)/C=C/c2ccc(O)c(OC)c2)ccc1O` [CURCUMIN], for which the inhibition at 50 µM with THP-1 [4] turned out to be 95.5%. The “fold change (FC)” value in the data set on THP-1 [5] was 1.8; in the data set on THP-1 [6], 0.9; in the data set with THP-1 [8] it was 0.5; in the data set with THP-1 [11] it was 1.5. For the same compound, the IC50 in data set [1] stood at 17.03 µg/mL (≈ 46.2 µM); in data set [2], 28.3 µg/mL (≈ 76.8 µM); in [3], 11.41 µg/mL (≈ 31 µM). Besides, the inhibition at 1 µM with THP-1 [7] amounted to 1.5%. Further, in the data set with THP-1 [9], the inhibition at 100 µM is 102%. For the same compound, in the data set with THP-1 [10], the inhibition at 10 µM was 38%. Moreover, in the data set with THP-1 [12], the inhibition entry was “Dose-dependent effect”.
For `COc1cc2ccc3cc(O)ccc3c2c(OC)c1O`, in the data set with THP-1 [4], the inhibition at 50 µM came out at 34%. Also, the “fold change (FC)” value is on record as 1.4 in the data set on THP-1 [5], 1.1 in the data set with THP-1 [6], 1 in the data set with THP-1 [8] and 1.3 in the data set with THP-1 [11]. Moreover, the IC50 came out at 11.79 µg/mL (≈ 43.6 µM) in [1], 13.39 µg/mL (≈ 49.5 µM) in data set [2] and 11.18 µg/mL (≈ 41.4 µM) in data set [3]. Moreover, the inhibition at 1 µM in the data set on THP-1 [7] turned out to be 3.5%. Also, the inhibition at 100 µM with THP-1 [9] came out at 67.5%. The inhibition at 10 µM in the data set with THP-1 [10] is 15.5%. Besides, the inhibition entry with THP-1 [12] is “Dose-dependent effect”.
Regarding `COc1cc2c(c(OC)c1O)-c1ccc(O)cc1CC2` [FLAVANTHRIDIN], the inhibition at 50 µM with THP-1 [4] came to 47%. Further, the “fold change (FC)” value is listed as 1.4 in the data set with THP-1 [5], 1.3 in the data set with THP-1 [6], 1.2 in the data set with THP-1 [8] and 1.4 in the data set on THP-1 [11]. For the same compound, the IC50 in data set [1] is 11.66 µg/mL (≈ 42.8 µM); in data set [2] it was 11.72 µg/mL (≈ 43 µM); in data set [3], 10.28 µg/mL (≈ 37.8 µM). For the same compound, the inhibition at 1 µM in the data set with THP-1 [7] is 8%. Moreover, the inhibition at 100 µM in the data set with THP-1 [9] amounted to 64%. For the same compound, in the data set with THP-1 [10], the inhibition at 10 µM is 17.5%. For the same compound, the inhibition result with THP-1 [12] is “Dose-dependent effect”.
Turning to `COc1ccc2c(c1O)CCc1cc(O)cc(OC)c1-2`, the inhibition at 50 µM with THP-1 [4] is 70%. The “fold change (FC)” value with THP-1 [5] worked out at 1.3; with THP-1 [6], 1.2; in the data set with THP-1 [8], 1; in the data set on THP-1 [11], 1.3. Besides, the IC50 in data set [1] stood at 17.04 µg/mL (≈ 62.6 µM); in data set [2], 15.62 µg/mL (≈ 57.4 µM); in data set [3], 32.5 µg/mL (≈ 119 µM). The inhibition at 1 µM in the data set with THP-1 [7] was found to be 19.5%. In addition, in the data set with THP-1 [9], the inhibition at 100 µM was 83%. Besides, the inhibition at 10 µM in the data set on THP-1 [10] amounted to 31%. Further, the inhibition result in the data set on THP-1 [12] was “Dose-dependent effect”.

One may read the IC50 as the point on the concentration scale where inhibition reaches its midpoint. What is called inhibition is the change of the read-out against control, counted positive when it falls.
